Source: ChEMBL document CHEMBL1121371, “Antihypertensive 5,6-diarylpyridazin-3-ones” (1980)
“And” between values parts separate entries of the source, which are not always exact repeats. Equal entries are not always repeated.

Assays:
Rattus norvegicus [1] = assay: Antihypertensive activity in spontaneously hypertensive rats was measured as average blood pressure at 100 mg/kg, p.o. after 4 hours of postdose-2; type: functional; conditions: route oral
How it was run: (§1)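 Spontaneously hypertensive rats aged 12 to 16 weeks, in groups of five with systolic pressure of 170 mmHg or more. Oral dosing as a solution or suspension in 0.25% methylcellulose, 5 mL/kg, with a vehicle control group. Tail-cuff systolic pressure was read predose and 4 and 24 h after each of two doses. Values were compared with predose by Student's t test.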

Rattus norvegicus [2] = assay: Antihypertensive activity in spontaneously hypertensive rats was measured as average blood pressure at 100 mg/kg, p.o. after 24 hours of postdose-1.; type: functional; conditions: route oral; how it was run: as §1
Rattus norvegicus [3] = assay: Antihypertensive activity in spontaneously hypertensive rats was measured as average blood pressure at 100 mg/kg, po after 24 hours of postdose-2; type: functional; how it was run: as §1
Rattus norvegicus [4] = assay: Antihypertensive activity in spontaneously hypertensive rats was measured as average blood pressure at 100 mg/kg, p.o. after 4 hours of postdose-1; type: functional; conditions: route oral; how it was run: as §1
Rattus norvegicus [5] = assay: Antihypertensive activity in spontaneously hypertensive rats was measured as average blood pressure at 100 mg/kg, p.o. before predose; type: functional; conditions: route oral; how it was run: as §1
Rattus norvegicus [6] = species: Rattus norvegicus; assay: Antihypertensive activity in spontaneously hypertensive rats was measured; (+)=Increased heart rate; type: functional, organism-based
Rattus norvegicus [7] = assay: Antihypertensive activity in DOCA hypertensive rats was measured as average blood pressure at 10 mg/kg, p.o. after 24 hours of postdose-1; conditions: route oral
Rattus norvegicus [8] = assay: Antihypertensive activity in DOCA hypertensive rats was measured as average blood pressure at 10 mg/kg, p.o. after 4 hours of postdose-1.; conditions: route oral
Rattus norvegicus [9] = assay: Antihypertensive activity in spontaneously hypertensive rats was measured as average blood pressure at 30 mg/kg, po after 4 hours of postdose-1.; type: functional; how it was run: as §1
Rattus norvegicus [10] = assay: Antihypertensive activity in spontaneously hypertensive rats was measured as increase in heart rate at 100 mg/kg peroral dose; (+)=Increased heart rate; type: functional, organism-based; design: dose 100 mg/kg
Rattus norvegicus [11] = assay: Antihypertensive activity in DOCA hypertensive rats was measured as average blood pressure at 10 mg/kg, p.o. after 4 hours of postdose-2; conditions: route oral
Rattus norvegicus [12] = assay: Antihypertensive activity in […] hypertensive rats was measured as average blood pressure at 100 mg/kg, p.o. before predose; type: functional; conditions: route oral
Rattus norvegicus [13] = assay: Antihypertensive activity in […] hypertensive rats was measured as average blood pressure at 50 mg/kg, p.o. after 4 hours of postdose-2; type: functional; conditions: route oral
Rattus norvegicus [14] = assay: Antihypertensive activity in […] hypertensive rats was measured as average blood pressure at 100 mg/kg, p.o. after 4 hours of postdose-1.; type: functional; conditions: route oral
Rattus norvegicus [15] = assay: Antihypertensive activity in DOCA hypertensive rats was measured as average blood pressure at 10 mg/kg, p.o. before predose; conditions: route oral
Rattus norvegicus [16] = assay: Antihypertensive activity in spontaneously hypertensive rats was measured as average blood pressure at 30 mg/kg, p.o. after 4 hours of postdose-2; type: functional; conditions: route oral; how it was run: as §1
Rattus norvegicus [17] = assay: Antihypertensive activity in DOCA hypertensive rats was measured as average blood pressure at 25 mg/kg, p.o. after 4 hours of postdose-2; conditions: route oral
Rattus norvegicus [18] = assay: Antihypertensive activity in spontaneously hypertensive rats was measured as increase in heart rate at 30 mg/kg peroral dose; (+)=Increased heart rate; type: functional, organism-based; design: dose 30 mg/kg
Rattus norvegicus [19] = assay: Antihypertensive activity in spontaneously hypertensive rats was measured as average blood pressure at 10 mg/kg, p.o. after 24 hours of postdose-2; type: functional; conditions: route oral; how it was run: as §1
Rattus norvegicus [20] = assay: Antihypertensive activity in spontaneously hypertensive rats was measured as average blood pressure at 10 mg/kg, p.o. before predose; type: functional; conditions: route oral; how it was run: as §1
Rattus norvegicus [21] = assay: Antihypertensive activity in DOCA hypertensive rats was measured as average blood pressure at 25 mg/kg, po before predose
Rattus norvegicus [22] = assay: Antihypertensive activity in […] hypertensive rats was measured as average blood pressure at 100 mg/kg, p.o. after 4 hours of postdose-1; type: functional; conditions: route oral
Rattus norvegicus [23] = assay: Antihypertensive activity in […] hypertensive rats was measured as average blood pressure at 100 mg/kg, p.o. after 24 hours of postdose-1; type: functional; conditions: route oral
Rattus norvegicus [24] = assay: Antihypertensive activity in spontaneously hypertensive rats was measured as average blood pressure at 30 mg/kg, p.o. after 24 hours of postdose-1; type: functional; conditions: route oral; how it was run: as §1
Rattus norvegicus [25] = assay: Antihypertensive activity in spontaneously hypertensive rats was measured as average blood pressure at 30 mg/kg, p.o. before predose; type: functional; conditions: route oral; how it was run: as §1
Rattus norvegicus [26] = assay: Antihypertensive activity in […] hypertensive rats was measured as average blood pressure at 50 mg/kg, p.o. before predose; type: functional; conditions: route oral
Rattus norvegicus [27] = assay: Antihypertensive activity in […] hypertensive rats was measured as average blood pressure at 100 mg/kg, po after 4 hours of postdose-2; type: functional
Rattus norvegicus [28] = assay: Antihypertensive activity in spontaneously hypertensive rats was measured as average blood pressure at 10 mg/kg, p.o. after 24 hours of postdose-1; type: functional; conditions: route oral; how it was run: as §1
Rattus norvegicus [29] = assay: Antihypertensive activity in […] hypertensive rats was measured as average blood pressure at 50 mg/kg, p.o. after 24 hours of postdose-2; type: functional; conditions: route oral
Rattus norvegicus [30] = assay: Antihypertensive activity in […] hypertensive rats was measured as average blood pressure at 100 mg/kg, p.o. after 24 hours of postdose-2; type: functional; conditions: route oral
Rattus norvegicus [31] = assay: Antihypertensive activity in […] hypertensive rats was measured as average blood pressure at 50 mg/kg, p.o. after 24 hours of postdose-1; type: functional; conditions: route oral
Rattus norvegicus [32] = assay: Antihypertensive activity in DOCA hypertensive rats was measured as average blood pressure at 25 mg/kg, p.o. after 24 hours of postdose-2; conditions: route oral
Rattus norvegicus [33] = assay: Antihypertensive activity in DOCA hypertensive rats was measured as average blood pressure at 10 mg/kg, p.o. after 24 hours of postdose-2; conditions: route oral
Rattus norvegicus [34] = assay: Antihypertensive activity in spontaneously hypertensive rats was measured as average blood pressure at 30 mg/kg, p.o. after 24 hours of postdose-2; type: functional; conditions: route oral; how it was run: as §1
Rattus norvegicus [35] = assay: Antihypertensive activity in spontaneously hypertensive rats was measured as average blood pressure at 10 mg/kg, p.o. after 4 hours of postdose-1.; type: functional; conditions: route oral; how it was run: as §1
Rattus norvegicus [36] = assay: Antihypertensive activity in spontaneously hypertensive rats was measured as increase in heart rate at 10 mg/kg peroral dose; (+)=Increased heart rate; type: functional, organism-based; design: dose 10 mg/kg
Rattus norvegicus [37] = assay: Antihypertensive activity in […] hypertensive rats was measured as average blood pressure at 50 mg/kg, p.o. after 4 hours of postdose-1; type: functional; conditions: route oral
Rattus norvegicus [38] = assay: Antihypertensive activity in spontaneously hypertensive rats was measured as average blood pressure at 100 mg/kg, p.o. after 4 hours of postdose; type: functional; conditions: route oral; how it was run: as §1
Rattus norvegicus [39] = assay: Antihypertensive activity in DOCA hypertensive rats was measured as average blood pressure at 25 mg/kg, p.o. after 24 hours of postdose-1; conditions: route oral
Rattus norvegicus [40] = assay: Antihypertensive activity in spontaneously hypertensive rats was measured as average blood pressure at 10 mg/kg, p.o. after 4 hours of postdose-2; type: functional; conditions: route oral; how it was run: as §1
Rattus norvegicus [41] = assay: Antihypertensive activity in spontaneously hypertensive rats was measured as average blood pressure at 25 mg/kg, p.o. after 4 hours of postdose-2; type: functional; conditions: route oral; how it was run: as §1
Rattus norvegicus [42] = assay: Antihypertensive activity in spontaneously hypertensive rats was measured as average blood pressure at 25 mg/kg, p.o. after 24 hours of postdose-1; type: functional; conditions: route oral; how it was run: as §1
Rattus norvegicus [43] = assay: Antihypertensive activity in spontaneously hypertensive rats was measured as average blood pressure at 25 mg/kg, p.o. after 4 hours of postdose-1.; type: functional; conditions: route oral; how it was run: as §1
Rattus norvegicus [44] = assay: Antihypertensive activity in spontaneously hypertensive rats was measured as average blood pressure at 25 mg/kg, p.o. before predose; type: functional; conditions: route oral; how it was run: as §1
Rattus norvegicus [45] = assay: Antihypertensive activity in spontaneously hypertensive rats was measured as average blood pressure at 25 mg/kg, p.o. after 24 hours of postdose-2; type: functional; conditions: route oral; how it was run: as §1
Rattus norvegicus [46] = assay: Antihypertensive activity in spontaneously hypertensive rats was measured as average blood pressure at 75 mg/kg, p.o. after 4 hours of postdose-2; type: functional; conditions: route oral
Rattus norvegicus [47] = assay: Antihypertensive activity in spontaneously hypertensive rats was measured as average blood pressure at 75 mg/kg, p.o. after 24 hours of postdose-1; type: functional; conditions: route oral
Rattus norvegicus [48] = assay: Antihypertensive activity in spontaneously hypertensive rats was measured as average blood pressure at 75 mg/kg, po after 4 hours of postdose-1.; type: functional
Rattus norvegicus [49] = assay: Antihypertensive activity in spontaneously hypertensive rats was measured as average blood pressure at 75 mg/kg, p.o. before predose; type: functional; conditions: route oral
Rattus norvegicus [50] = assay: Antihypertensive activity in spontaneously hypertensive rats was measured as average blood pressure at 75 mg/kg, p.o. after 24 hours of postdose-2; type: functional; conditions: route oral
Rattus norvegicus [51] = assay: Antihypertensive activity in spontaneously hypertensive rats was measured as change in heart rate at 100 mg/kg peroral dose; No significant change is heart rate; type: functional; conditions: route oral
Rattus norvegicus [52] = assay: Antihypertensive activity in spontaneously hypertensive rats was measured as average blood pressure at 100 mg/kg, p.o. after 24 hours of postdose; type: functional; conditions: route oral; how it was run: as §1

## O=c1c(-c2ccccc2)c(-c2ccccc2)c(-c2ccccc2)nn1CCO
Rattus norvegicus [1]
  BP: 176 mmHg
Rattus norvegicus [2]
  BP: 187 mmHg
Rattus norvegicus [3]
  BP: 188 mmHg
Rattus norvegicus [4]
  BP: 173 mmHg
Rattus norvegicus [5]
  BP: 200 mmHg
Rattus norvegicus [6]
  Heart rate: Increased heart rate

## CC(=O)c1c(-c2ccc(Cl)cc2)c(-c2ccc(Cl)cc2)nn(CCO)c1=O
Rattus norvegicus [7]
  BP: 192 mmHg
Rattus norvegicus [1]
  BP: 174 mmHg
Rattus norvegicus [8]
  BP: 191 mmHg
Rattus norvegicus [9]
  BP: 200 mmHg
Rattus norvegicus [10]
  Heart rate: Increased heart rate
Rattus norvegicus [2]
  BP: 185 mmHg
Rattus norvegicus [11]
  BP: 188 mmHg
Rattus norvegicus [3]
  BP: 193 mmHg
Rattus norvegicus [12]
  BP: 222 mmHg and 125 mmHg
Rattus norvegicus [13]
  BP: 182 mmHg
Rattus norvegicus [14]
  BP: 123 mmHg
Rattus norvegicus [15]
  BP: 224 mmHg
Rattus norvegicus [16]
  BP: 164 mmHg
Rattus norvegicus [17]
  BP: 188 mmHg
Rattus norvegicus [18]
  Heart rate: Increased heart rate
Rattus norvegicus [19]
  BP: 197 mmHg
Rattus norvegicus [20]
  BP: 202 mmHg
Rattus norvegicus [21]
  BP: 235 mmHg
Rattus norvegicus [22]
  BP: 169 mmHg
Rattus norvegicus [23]
  BP: 178 mmHg and 125 mmHg
Rattus norvegicus [24]
  BP: 192 mmHg
Rattus norvegicus [25]
  BP: 213 mmHg
Rattus norvegicus [26]
  BP: 224 mmHg
Rattus norvegicus [27]
  BP: 164 mmHg and 127 mmHg
Rattus norvegicus [28]
  BP: 203 mmHg
Rattus norvegicus [29]
  BP: 213 mmHg
Rattus norvegicus [30]
  BP: 195 mmHg and 130 mmHg
Rattus norvegicus [31]
  BP: 184 mmHg
Rattus norvegicus [32]
  BP: 208 mmHg
Rattus norvegicus [33]
  BP: 210 mmHg
Rattus norvegicus [34]
  BP: 206 mmHg
Rattus norvegicus [35]
  BP: 187 mmHg
Rattus norvegicus [5]
  BP: 218 mmHg
Rattus norvegicus [36]
  Heart rate: Increased heart rate
Rattus norvegicus [37]
  BP: 171 mmHg
Rattus norvegicus [38]
  BP: 173 mmHg
Rattus norvegicus [39]
  BP: 191 mmHg
Rattus norvegicus [40]
  BP: 191 mmHg

## Br.CC(=O)c1c(-c2ccc(Cl)cc2)c(-c2ccc(Cl)cc2)nn(CCN)c1=O
Rattus norvegicus [41]
  BP: 177 mmHg
Rattus norvegicus [42]
  BP: 162 mmHg
Rattus norvegicus [43]
  BP: 184 mmHg
Rattus norvegicus [44]
  BP: 194 mmHg
Rattus norvegicus [45]
  BP: 183 mmHg

## CC(=O)c1c(-c2ccccc2)c(-c2ccccc2)nn(CCO)c1=O
Rattus norvegicus [46]
  BP: 164 mmHg
Rattus norvegicus [47]
  BP: 163 mmHg
Rattus norvegicus [48]
  BP: 181 mmHg
Rattus norvegicus [49]
  BP: 200 mmHg
Rattus norvegicus [50]
  BP: 176 mmHg

## N#Cc1c(O)nnc(-c2ccc(Cl)cc2)c1-c1ccc(Cl)cc1
Rattus norvegicus [1]
  BP: 173 mmHg
Rattus norvegicus [51]
  Heart rate: 0
Rattus norvegicus [3]
  BP: 175 mmHg
Rattus norvegicus [52]
  BP: 177 mmHg
Rattus norvegicus [5]
  BP: 205 mmHg
Rattus norvegicus [38]
  BP: 171 mmHg
